The target in the assay is KIX domain of p300/CBP (KIX–MLL interaction) (Mus musculus, UniProt P45481). Description: competition fluorescence polarization assay, inhibition of KIX–MLL interaction. In kind it is binding. Put shortly:
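Competition fluorescence polarization format: test peptidomimetic competes with fluorescently labeled MLL peptide for KIX, and Ki is derived from the competition data.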
On the technique in general: Fluorescence polarisation rises when a labelled molecule tumbles more slowly, as on binding a larger partner.

The term Ki denotes a measure of affinity in units of concentration, obtained from inhibition or displacement. Read a high Ki as a looser hold on the target.

Chain of KIX domain of p300/CBP (KIX–MLL interaction) (P45481 586-665 limits assumed): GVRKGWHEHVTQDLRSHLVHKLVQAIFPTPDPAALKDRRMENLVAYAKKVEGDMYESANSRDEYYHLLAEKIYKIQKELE

Turning to “Ac-SDIMDFVLKNTP-NH2 [MLL^847–858, Ac-SDIMDFVLKNTP-NH2]”, the Ki is above 1000 µM.

The values above are taken from paper PMC8959088 (Journal of the American Chemical Society, 2022).
